According to ChEMBL document CHEMBL3853287, “Characterization of Emodin as a Therapeutic Agent for Diabetic Cataract” (J Nat Prod, 2016):
Activity calls are given as the source filed them. The calls are words filed in the database; no cut-off is given here.

Tests used:
[1] = molecular target: T1, Aldo-keto reductase family 1 member B1 (Homo sapiens, UniProt P15121); test: Inhibition of human recombinant aldose reductase expressed in Escherichia coli using DL-glyceraldehyde as substrate in presence of NADPH by spectrophotometric analysis
[2] = molecular target: T1, Aldo-keto reductase family 1 member B1; test: Inhibition of aldose reductase in human FHL124 cells assessed as reduction in high glucose-induced elevation of sorbitol accumulation at 5 uM after 24 hrs by colorimetric assay; format: cell-based
Procedure, shortened: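 FHL 124 cells (10^5 per 60 mm dish) treated with emodin (5 μM) plus low (5 mM) or high (30 mM) glucose for 24 h. Cells washed twice in cold PBS, lysed and deproteinized. Sorbitol measured in neutralized samples by colorimetric kit at 560 nm.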

Mus musculus [3] = test: In vivo inhibition of aldose reductase in transgenic PAR37 mouse expressing human aldose reductase assessed as reduction in vacuolization at 35 mg/kg, po for 16 days by hematoxylin/eosin staining; format: functional, organism-based
Procedure, shortened: (§1)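 PAR37 human AR transgenic mice and nontransgenic littermates, roughly equal by sex. Nursing mothers given 35 mg kg−1 in drinking water (DMSO vehicle) from pups' birth, or from 3 days before birth in one group. Sorbinil 80 mg kg−1 served as ARI control. Lenses taken at P16 and H&E-stained; vacuolated cross-sectional area measured on sections.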

Mus musculus [4] = test: In vivo inhibition of aldose reductase in wild type mouse assessed as reduction in vacuolization at 35 mg/kg, po administered 3 days prior to birth followed by compound treatment till day 16 by hematoxylin/eosin staining; format: functional, organism-based; procedure, shortened: as §1
[5] = molecular target: T1, Aldo-keto reductase family 1 member B1; test: Uncompetitive inhibition of human recombinant aldose reductase expressed in Escherichia coli using DL-glyceraldehyde as substrate by double reciprocal plot analysis
Mus musculus [6] = test: In vivo inhibition of aldose reductase in wild type mouse assessed as reduction in vacuolization at 35 mg/kg, po for 16 days by hematoxylin/eosin staining; format: functional, organism-based; procedure, shortened: as §1
Mus musculus [7] = test: In vivo inhibition of aldose reductase in transgenic PAR37 mouse expressing human aldose reductase assessed as vacuolization at 35 mg/kg, po for 16 days by hematoxylin/eosin staining (reference value: 18%); format: functional; set-up: scale not given: the % may be the effect or the level left; procedure, shortened: as §1
Mus musculus [8] = test: In vivo inhibition of aldose reductase in transgenic PAR37 mouse expressing human aldose reductase assessed as vacuolization at 35 mg/kg, po administered 3 days prior to birth followed by compound treatment till day 16 by hematoxylin/eosin staining (reference value: 18%); format: functional; set-up: scale not given: the % may be the effect or the level left; procedure, shortened: as §1
[9] = molecular target: T1, Aldo-keto reductase family 1 member B1; test: Inhibition of human recombinant aldose reductase expressed in Escherichia coli at 1 uM using DL-glyceraldehyde as substrate in presence of NADPH measured up to 7 days at 37 degC by spectrophotometric analysis
Procedure, shortened: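 Inhibitor (1 μM, in DMSO) pre-incubated at 37 °C for 1, 3, 5 and 7 days before testing. Recombinant human AKR1B1 from E. coli then assayed by NADPH oxidation at 340 nm with 1.0 mM DL-glyceraldehyde and 150 μM NADPH in HEPES pH 7.5 buffer. Means ± SEM, n = 3.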

[10] = Cytotoxicity against human FHL124 cells assessed as reduction in cell viability at 10 uM after 24 hrs by MTT assay; format: toxicity, cell-based; details: fhl124, 24 h
Procedure, shortened: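 FHL 124 human lens epithelial cells grown in low-glucose (1 g L−1) DMEM with 4 mM L-glutamine and 5% FBS at 37 °C, 5% CO2. Seeded at 10^4 cells, treated with emodin for 24 h, then given MTT for 4 h. Viability read as absorbance at 570 nm.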

Mus musculus [11] = test: In vivo inhibition of aldose reductase in transgenic PAR37 mouse expressing human aldose reductase assessed as vacuolization at 80 mg/kg, po for 16 days by hematoxylin/eosin staining (reference value: 18%); format: functional; set-up: scale not given: the % may be the effect or the level left
Procedure, shortened: (§2)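 Drug dissolved in DMSO was given in the drinking water of nursing mothers from the pups' birthdate, dosed at 80 mg kg−1 to the mother; vehicle group received DMSO. Pups were PAR37 human AR transgenic mice or nontransgenic littermates, balanced by gender, n = 3. Lenses were taken at P16 and sectioned with H&E staining, and vacuolated cross-sectional area was measured as percent of lens.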

Mus musculus [12] = test: In vivo inhibition of aldose reductase in wild type mouse assessed as reduction in vacuolization at 80 mg/kg, po for 16 days by hematoxylin/eosin staining; format: functional, organism-based; procedure, shortened: as §2
Mus musculus [13] = test: In vivo inhibition of aldose reductase in transgenic PAR37 mouse expressing human aldose reductase assessed as reduction in vacuolization at 80 mg/kg, po for 16 days by hematoxylin/eosin staining; format: functional, organism-based; procedure, shortened: as §2

Row | Structure (SMILES) | IC50 [1] | inhibition [2] | inhibition (Mus musculus [3]) | inhibition (Mus musculus [4]) | Ki [5] | inhibition (Mus musculus [6]) | Activity (Mus musculus [7]) | Activity (Mus musculus [8]) | inhibition [9] | Activity [10] | Activity (Mus musculus [11]) | inhibition (Mus musculus [12]) | inhibition (Mus musculus [13])
1 | Cc1cc(O)c2c(c1)C(=O)c1cc(O)cc(O)c1C2=O [EMODIN] | 2690 nM | Active | Active | Active | 2110 nM | Active | 6.3% | 2% | Active | Toxic |  |  | 
2 | O=C1NC(=O)[C@@]2(CCOc3ccc(F)cc32)N1 [SORBINIL] |  |  |  |  |  |  |  |  |  |  | 3.8% | Active | Active
